Measured values: ChEMBL document CHEMBL1138110, “Microwave-assisted synthesis of N-alkylated benzotriazole derivatives: antimicrobial studies” (2006)
Where a name gives a salt, the structure may show the parent alone.

Experiments:
Aspergillus flavus [1] = assay: Antifungal activity against Aspergillus flavus by disk diffusion method at 25 ug/disk; assay type: functional; settings: read-out: IZ
In short: (§1)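 Fungi kept on potato dextrose agar at 28 °C; conidia scraped from 5–15 day PDA cultures into distilled water, filtered through sterile cotton, resuspended, adjusted by hemocytometer to about 10^6 CFU/mL. Paper disks bore 25 µg compound, 10 µg nystatin reference, or DMSO alone. Plates at 4 °C ≥2 h, then 28 °C; zone diameter (mm) read at 48 h; mean of three determinations.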

Fusarium oxysporum [2] = assay: Antifungal activity against Fusarium oxysporum by disk diffusion method at 25 ug/disk; assay type: functional; settings: read-out: IZ; in short: as §1
Trichoderma [3] = assay: Antifungal activity against Trichoderma species by disk diffusion method at 25 ug/disk; assay type: functional; settings: read-out: IZ; in short: as §1
Fusarium verticillioides [4] = assay: Antifungal activity against Fusarium moniliforme by disk diffusion method at 25 ug/disk; assay type: functional; settings: read-out: IZ; in short: as §1
Bacillus subtilis [5] = assay: Antibacterial activity against Bacillus subtilis by disk diffusion method at 25 ug/disk; assay type: functional; settings: read-out: IZ
In short: (§2)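 Bacteria kept on LB agar, grown in LB broth, spun 10,000 rpm 5 min, pellet taken up in double-distilled water, density set by hemocytometer to about 10^4 CFU/mL for plate inoculation. Paper disks carried 25 µg test compound or 10 µg streptomycin/tetracycline reference; DMSO-only disks as negative control. Plates held at 4 °C ≥2 h, then 28 °C; inhibition zone diameter (mm) read at 24 h; mean of three determinations.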

Escherichia coli [6] = assay: Antibacterial activity against Escherichia coli by disk diffusion method at 25 ug/disk; assay type: functional; settings: read-out: IZ; in short: as §2
Pseudomonas fluorescens [7] = assay: Antibacterial activity against Pseudomonas fluorescens by disk diffusion method at 25 ug/disk; assay type: functional; settings: read-out: IZ; in short: as §2
Xanthomonas campestris [8] = assay: Antibacterial activity against Xanthomonas campestris pvs by disk diffusion method at 25 ug/disk; assay type: functional; settings: read-out: IZ; in short: as §2
Aspergillus niger [9] = assay: Antifungal activity against Aspergillus niger by disk diffusion method at 25 ug/disk; assay type: functional; settings: read-out: IZ; in short: as §1
Xanthomonas oryzae [10] = assay: Antibacterial activity against Xanthomonas oryzae by disk diffusion method at 25 ug/disk; assay type: functional; settings: read-out: IZ
Bacillus subtilis [11] = assay: Antibacterial activity against Bacillus subtilis by disk diffusion method at 10 ug/disk; assay type: functional; settings: read-out: IZ
Escherichia coli [12] = assay: Antibacterial activity against Escherichia coli by disk diffusion method at 10 ug/disk; assay type: functional; settings: read-out: IZ; in short: as §2
Pseudomonas fluorescens [13] = assay: Antibacterial activity against Pseudomonas fluorescens by disk diffusion method at 10 ug/disk; assay type: functional; settings: read-out: IZ
Xanthomonas campestris [14] = assay: Antibacterial activity against Xanthomonas campestris pvs by disk diffusion method at 10 ug/disk; assay type: functional; settings: read-out: IZ
Xanthomonas oryzae [15] = assay: Antibacterial activity against Xanthomonas oryzae by disk diffusion method at 10 ug/disk; assay type: functional; settings: read-out: IZ
Aspergillus flavus [16] = assay: Antifungal activity against Aspergillus flavus by disk diffusion method at 10 ug/disk; assay type: functional, organism-based
In short: (§3)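 Fungi kept on potato dextrose agar at 28 °C. Conidia scraped from 5–15 day PDA cultures into water, cotton-filtered, and adjusted by hemocytometer to ~10^6 CFU/mL. Disks carried 10 µg; DMSO-only disks as negative control. Plates held at 4 °C ≥2 h, then 28 °C; inhibition zone diameter (mm) read after 48 h. Mean of three determinations.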

Fusarium oxysporum [17] = assay: Antifungal activity against Fusarium oxysporum by disk diffusion method at 10 ug/disk; assay type: functional, organism-based; in short: as §3
Trichoderma [18] = assay: Antifungal activity against Trichoderma species by disk diffusion method at 10 ug/disk; assay type: functional, organism-based; in short: as §3
Fusarium verticillioides [19] = assay: Antifungal activity against Fusarium moniliforme by disk diffusion method at 10 ug/disk; assay type: functional, organism-based; in short: as §3
Aspergillus niger [20] = assay: Antifungal activity against Aspergillus niger by disk diffusion method at 10 ug/disk; assay type: functional, organism-based; in short: as §3

O=[N+]([O-])c1ccc(Cn2nnc3ccccc32)cc1
zone of inhibition at 25 µg/disc (Aspergillus flavus [1]): 7 mm | zone of inhibition at 25 µg/disc (Fusarium oxysporum [2]): 9 mm | zone of inhibition at 25 µg/disc (Trichoderma [3]): 11 mm | zone of inhibition at 25 µg/disc (Fusarium verticillioides [4]): 8 mm | zone of inhibition at 25 µg/disc (Bacillus subtilis [5]): 6 mm | zone of inhibition at 25 µg/disc (Escherichia coli [6]): 7 mm | zone of inhibition at 25 µg/disc (Pseudomonas fluorescens [7]): 8 mm | zone of inhibition at 25 µg/disc (Xanthomonas campestris [8]): 4 mm | zone of inhibition at 25 µg/disc (Aspergillus niger [9]): 5 mm

CCCCn1nnc2ccccc21
zone of inhibition at 25 µg/disc (Aspergillus flavus [1]): 11 mm | zone of inhibition at 25 µg/disc (Fusarium oxysporum [2]): 14 mm | zone of inhibition at 25 µg/disc (Trichoderma [3]): 15 mm | zone of inhibition at 25 µg/disc (Fusarium verticillioides [4]): 12 mm | zone of inhibition at 25 µg/disc (Bacillus subtilis [5]): 13 mm | zone of inhibition at 25 µg/disc (Escherichia coli [6]): 14 mm | zone of inhibition at 25 µg/disc (Pseudomonas fluorescens [7]): 19 mm | zone of inhibition at 25 µg/disc (Xanthomonas campestris [8]): 12 mm | zone of inhibition at 25 µg/disc (Xanthomonas oryzae [10]): 12 mm | zone of inhibition at 25 µg/disc (Aspergillus niger [9]): 8 mm

CN[C@@H]1[C@H](O[C@H]2[C@H](O[C@H]3[C@H](O)[C@@H](O)[C@H](N=C(N)N)[C@@H](O)[C@@H]3N=C(N)N)O[C@@H](C)[C@]2(O)C=O)O[C@@H](CO)[C@H](O)[C@H]1O [STREPTOMYCIN SULFATE]
zone of inhibition at 10 µg/disc (Bacillus subtilis [11]): 12 mm | zone of inhibition at 10 µg/disc (Escherichia coli [12]): 14 mm | zone of inhibition at 10 µg/disc (Pseudomonas fluorescens [13]): 18 mm

N#Cc1ccccc1-c1ccc(Cn2nnc3ccccc32)cc1
zone of inhibition at 25 µg/disc (Aspergillus flavus [1]): 17 mm | zone of inhibition at 25 µg/disc (Fusarium oxysporum [2]): 20 mm | zone of inhibition at 25 µg/disc (Trichoderma [3]): 18 mm | zone of inhibition at 25 µg/disc (Fusarium verticillioides [4]): 17 mm | zone of inhibition at 25 µg/disc (Bacillus subtilis [5]): 16 mm | zone of inhibition at 25 µg/disc (Escherichia coli [6]): 18 mm | zone of inhibition at 25 µg/disc (Pseudomonas fluorescens [7]): 21 mm | zone of inhibition at 25 µg/disc (Xanthomonas campestris [8]): 16 mm | zone of inhibition at 25 µg/disc (Xanthomonas oryzae [10]): 15 mm | zone of inhibition at 25 µg/disc (Aspergillus niger [9]): 14 mm

CN(C)[C@@H]1C(O)=C(C(N)=O)C(=O)[C@@]2(O)C(O)=C3C(=O)c4c(O)cccc4[C@@](C)(O)[C@H]3C[C@@H]12 [TETRACYCLINE]
zone of inhibition at 10 µg/disc (Xanthomonas campestris [14]): 12 mm | zone of inhibition at 10 µg/disc (Xanthomonas oryzae [15]): 11 mm

Cc1cc2c(cc1Cn1nnc3ccccc31)OCO2
zone of inhibition at 25 µg/disc (Aspergillus flavus [1]): 19 mm | zone of inhibition at 25 µg/disc (Fusarium oxysporum [2]): 22 mm | zone of inhibition at 25 µg/disc (Trichoderma [3]): 20 mm | zone of inhibition at 25 µg/disc (Fusarium verticillioides [4]): 18 mm | zone of inhibition at 25 µg/disc (Bacillus subtilis [5]): 18 mm | zone of inhibition at 25 µg/disc (Escherichia coli [6]): 20 mm | zone of inhibition at 25 µg/disc (Pseudomonas fluorescens [7]): 22 mm | zone of inhibition at 25 µg/disc (Xanthomonas campestris [8]): 18 mm | zone of inhibition at 25 µg/disc (Xanthomonas oryzae [10]): 19 mm | zone of inhibition at 25 µg/disc (Aspergillus niger [9]): 16 mm

O=C(Cn1nnc2ccccc21)c1ccc(Cl)cc1
zone of inhibition at 25 µg/disc (Aspergillus flavus [1]): 5 mm | zone of inhibition at 25 µg/disc (Fusarium oxysporum [2]): 6 mm | zone of inhibition at 25 µg/disc (Trichoderma [3]): 2 mm | zone of inhibition at 25 µg/disc (Fusarium verticillioides [4]): 3 mm | zone of inhibition at 25 µg/disc (Bacillus subtilis [5]): 6 mm | zone of inhibition at 25 µg/disc (Escherichia coli [6]): 5 mm | zone of inhibition at 25 µg/disc (Pseudomonas fluorescens [7]): 3 mm | zone of inhibition at 25 µg/disc (Xanthomonas campestris [8]): 4 mm | zone of inhibition at 25 µg/disc (Xanthomonas oryzae [10]): 2 mm | zone of inhibition at 25 µg/disc (Aspergillus niger [9]): 4 mm

COc1cc(Br)c(Cn2nnc3ccccc32)cc1OC
zone of inhibition at 25 µg/disc (Aspergillus flavus [1]): 10 mm | zone of inhibition at 25 µg/disc (Fusarium oxysporum [2]): 14 mm | zone of inhibition at 25 µg/disc (Trichoderma [3]): 16 mm | zone of inhibition at 25 µg/disc (Fusarium verticillioides [4]): 13 mm | zone of inhibition at 25 µg/disc (Bacillus subtilis [5]): 12 mm | zone of inhibition at 25 µg/disc (Escherichia coli [6]): 15 mm | zone of inhibition at 25 µg/disc (Pseudomonas fluorescens [7]): 18 mm | zone of inhibition at 25 µg/disc (Xanthomonas campestris [8]): 12 mm | zone of inhibition at 25 µg/disc (Aspergillus niger [9]): 9 mm

NYSTATIN
inhibition zone (IZ) (Aspergillus flavus [16]): 10 mm | inhibition zone (IZ) (Fusarium oxysporum [17]): 14 mm | inhibition zone (IZ) (Trichoderma [18]): 16 mm | inhibition zone (IZ) (Fusarium verticillioides [19]): 12 mm | inhibition zone (IZ) (Aspergillus niger [20]): 8 mm

CCCn1nnc2ccccc21
zone of inhibition at 25 µg/disc (Aspergillus flavus [1]): 4 mm | zone of inhibition at 25 µg/disc (Fusarium oxysporum [2]): 6 mm | zone of inhibition at 25 µg/disc (Trichoderma [3]): 1 mm | zone of inhibition at 25 µg/disc (Fusarium verticillioides [4]): 4 mm | zone of inhibition at 25 µg/disc (Bacillus subtilis [5]): 6 mm | zone of inhibition at 25 µg/disc (Escherichia coli [6]): 4 mm | zone of inhibition at 25 µg/disc (Pseudomonas fluorescens [7]): 1 mm | zone of inhibition at 25 µg/disc (Xanthomonas campestris [8]): 3 mm | zone of inhibition at 25 µg/disc (Xanthomonas oryzae [10]): 2 mm | zone of inhibition at 25 µg/disc (Aspergillus niger [9]): 5 mm
